Screening results deposited in PubChem by The Scripps Research Institute Molecular Screening Center.
TAAR1 antagonist: human TAAR1 antagonists, primary screen, Fluo-8 calcium fluorescence, CHO RD-HGA16 cells; Trace amine-associated receptor 1 (Homo sapiens), Q96RJ0; antagonist; inhibition, % at 3 µM; hit rate 1.5% among 360,000; AID 624466, 2012;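 active means inhibition above a per-plate cutoff, the mean inhibition of test compounds on that plate plus 3 SD, cut at about 49% in these data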;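 further: 0% = DMSO plus EC80 beta-PEA response and 100% = DMSO alone without agonist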
Target sequence (Q96RJ0 whole entry, looked up): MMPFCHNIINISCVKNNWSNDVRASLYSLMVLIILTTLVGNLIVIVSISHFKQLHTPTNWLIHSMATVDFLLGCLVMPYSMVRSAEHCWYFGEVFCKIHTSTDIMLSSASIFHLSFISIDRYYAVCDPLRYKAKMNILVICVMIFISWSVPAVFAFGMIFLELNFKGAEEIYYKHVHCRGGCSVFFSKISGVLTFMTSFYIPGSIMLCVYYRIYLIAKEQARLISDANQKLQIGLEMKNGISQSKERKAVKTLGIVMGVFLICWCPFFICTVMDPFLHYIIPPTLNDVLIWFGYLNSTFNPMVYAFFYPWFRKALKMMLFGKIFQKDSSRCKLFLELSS
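test system = CHO RD-HGA16 cells bearing hTAAR1 | replication = singlicate | controls = DMSO-only wells and EC80 β-PEA-stimulated wells | reagent = EC80 β-phenethylamine stimulus | read-out basis = percent inhibition of PEA-evoked calcium signal, max/basal emission ratio | schedule = seeding 17-24 h prior, 75-min 37 °C, 30-min RT dye loading | signal = kinetic Fluo-8 calcium fluorescence measurement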
TAAR1 agonist: human TAAR1 agonists, primary screen, Fluo-8 calcium fluorescence, CHO RD-HGA16 cells. activation, % at 3 µM. hit rate 0.99% among 360,000. vehicle wells 0%, saturating PEA agonist 100%. Trace amine-associated receptor 1 (Homo sapiens), Q96RJ0;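 active means activation above the mean activation of all test compounds in the run plus 3 SD, cut at about 38% in these data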
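Test system: RD-HGA16 (CHO) cells co-expressing Gα16 and hTAAR1; dosing: one-point dosing at 3 µM (nominal); timing: 17-24 h seeding, 75 min 37 °C dye, 30 min RT; signal: kinetic Fluo-8 calcium fluorescence; read-out basis: % activation relative to PEA EC100 response; controls: DMSO and PEA EC100; replicates: n 1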
OXTR ag: human OXTR agonists, primary screen, fluorescence, CHO-OTR cells, Fluo-8 calcium; activation, % at 3 µM; Oxytocin receptor (Homo sapiens), P30559; Fluo-8 calcium fluorescence; normalized: DMSO 0%, oxytocin 100%; hit rate 0.32% among 320,000;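 active means activation above the mean of all tested compounds plus 3 SD, cutoff set per screening run, cut at about 20% in these data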;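 further: peak over basal fluorescence ratio from a 100 s FLIPR kinetic read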
OXTR potentiator: human OXTR potentiators, primary screen, fluorescence, CHO-OTR cells, Fluo-8 calcium; Oxytocin receptor (Homo sapiens), P30559; activation, % at 3 µM; Fluo-8 calcium fluorescence, potentiator mode; 0% = oxytocin EC15, 100% = EC100; hit rate 0.061% among 320,000;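 active means activation above that plate's cutoff, the mean activation of tested compounds plus 3 SD, cut at about 6.6% in these data, passing the limit was not always enough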;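 further: 100% uses oxytocin at 75 nM as the full agonist control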
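Measured by – Fluo-8 calcium dye fluorescence · Test system – human OTR in CHO cells · Dosing – one concentration, 3.0 µM compound · Controls – EC15 oxytocin alone as 0%, 75 nM oxytocin as 100% · Evaluation – normalized max/min fluorescence ratio, % activation · Timing – 6 min pre-incubation, 100 s read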
V1R ag counter: agonists of human V1a receptor, primary screen, counter-screen for OXTR agonist project, fluorescence, CHO-V1R cells. hit rate 0.25% among 320,000. Vasopressin V1a receptor (Homo sapiens), P37288. Fluo-8 calcium fluorescence, agonist mode; 0% DMSO, 100% 3 nM vasopressin. activation, % at 3 µM;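 active means activation above the mean activation of all tested compounds plus 3 SD, per screening run, cut at about 20% in these data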;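 further: signal is peak over basal fluorescence ratio across a 100 second FLIPR read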
* hit, by the source's call; · = no result shown. Shown are actives, neighbours in structure and some others; about 2.3% of the full set was active somewhere.

SMILES	TAAR1 antagonist	TAAR1 agonist	OXTR ag	OXTR potentiator	V1R ag counter
CC(=O)c1c(C)[nH]c(C(=O)COC(=O)C2(C)CC2(Cl)Cl)c1C (stereo not drawn)	56*	17	12	-14	12
Cc1c(C(=O)Nc2ccncc2)sc2nc(-c3ccccc3)cn12	58*	13	14	-8	16
COC(=O)c1cc(NC(=O)CN(c2ccccc2OC)S(=O)(=O)c2ccccc2)ccc1Cl	51*	7	-1	-10	1
CC(C)=CCc1c(O)ccc2c1OC(c1ccc(O)c(O)c1)CC2=O (stereo not drawn)	57*	14	8	-7	3
COc1ccccc1NC(=O)Cn1nnc(-c2ccccc2NC(=O)c2cnccn2)n1	1	6	-1	-4	-1
CCc1nc2ccccc2c(C(=O)OCC(=O)C(C)(C)C)c1C	7	5	-3	-2	-1
CN(C)Cc1c(C(=O)N/N=C/c2ccco2)nnn1-c1nonc1N	-1	-1	1	1	1
COc1cccc(CN2CCNC(=O)C2CC(=O)N(C)CCc2ccccn2)c1OC (stereo not drawn)	·	·	0	-3	1
O=C(N/N=C/c1ccc(F)cc1)c1cccc(NC(=O)c2ccccc2Cl)c1	54*	22	7	-14	12
Cc1ccc(C(=O)NC(=S)NNC(=O)c2ccc([N+](=O)[O-])cc2)cc1	-14	29	10	-7	4
CC(C)OC(=O)/C(=C\c1ccc2c(c1)c1ccccc1n2C)NC(=O)c1ccccc1	50*	4	-1	-8	1
CC1CN(S(=O)(=O)c2ccc(NC(=O)c3cc(-c4ccccc4O)n[nH]3)cc2)CC(C)O1 (stereo not drawn)	42	16	4	-29	5
O=C1CN(S(=O)(=O)c2ccc(Cl)cc2)CC(=O)N1CCc1ccccc1	56*	9	-1	-23	-1
C[C@H]1CN([C@@H](C)CO)C(=O)c2cccc(NC(=O)c3nc4ccccc4s3)c2O[C@H]1CN(C)C(=O)Nc1ccc(F)cc1	55*	33	3	-7	2
CCNC(=O)Nc1ccc2c(c1)c(=O)n(C)n2Cc1ccc(Cl)cc1	-8	3	·	·	·
N#CC1=C(N)SC(N)=C(C#N)C1c1ccoc1	·	·	5	-8	5
CCOc1ccccc1NC(=O)COC(=O)c1ccc(S(=O)(=O)N2CCCC2)cc1	59*	12	·	·	·
CCOC(=O)C1=C(COC(=O)c2ccccc2OC)NC(=O)NC1C (stereo not drawn)	49*	14	·	·	·
COc1cc(C(=O)Oc2cccc(Nc3ncnc4ccccc34)c2)cc(OC)c1OC	82*	13	6	-11	6
COc1ccccc1Cc1c(-c2ccc(C)cc2)nc2ccc(C)cn12	-23	1	·	·	·
O=C1c2cccc3c(N4CCCCC4)ccc(c23)C(=O)N1c1ccccn1	6	13	42*	-30	40*
CCOC(=O)C1=C(C)Nc2ccccc2N=C1NC(=O)C1CCN(C(=O)c2ccccc2C)CC1	49*	10	1	3	-1
Cc1cc(CSc2ccccc2)ccc1NC(=O)c1cccc([N+](=O)[O-])c1	49*	6	1	-4	1
O=C1CCCN2N=C(SCC(=O)Nc3ccc(Cl)cc3)SC2=N1	-18	39*	7	-14	10
O=C(O)CCC(=O)OCCCc1cc2ccccc2c(=O)o1	-11	11	1	-3	0
O=C(Nc1cccs1)Nc1ccc(F)cc1F	-10	39*	3	-13	4
CCC(C(=O)OCC(=O)Nc1c(C)nn(-c2ccccc2)c1C)c1ccccc1 (stereo not drawn)	35	9	0	-7	1
